Assay results published in ChEMBL document CHEMBL4371075, “α-Amino Diphenyl Phosphonates as Novel Inhibitors of Escherichia coli ClpP Protease” (J Med Chem, 2019).

Molecular target: ATP-dependent Clp protease proteolytic subunit (Escherichia coli (strain K12)) (UniProt P0A6G7)
Experiment: Inhibition of Escherichia coli C-terminal His6-tagged ClpP expressed Escherichia coli SG1146a at 200 uM using Suc-LY-AMC as substrate preincubated for 10 mins followed by substrate addition and measured over 1 hr by fluorescence assay relative to control
Method in brief: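 E. coli ClpP (625 nM) in 100 mM NaCl, 100 mM Hepes pH 7.5, 0.05% Brij 35, preincubated with compound (200 µM final, triplicates) 10 min at 30 °C. Suc-LY-AMC added (75 µM), fluorescence (ex 350/em 435 nm) followed over 1 h at 30 °C. Inhibition relative to 2% DMSO vehicle; Z-LY-CMK (200 µM) positive control; plates valid at Z' > 0.6.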

Sequence of ATP-dependent Clp protease proteolytic subunit (Escherichia coli (strain K12)) (P0A6G7 whole entry): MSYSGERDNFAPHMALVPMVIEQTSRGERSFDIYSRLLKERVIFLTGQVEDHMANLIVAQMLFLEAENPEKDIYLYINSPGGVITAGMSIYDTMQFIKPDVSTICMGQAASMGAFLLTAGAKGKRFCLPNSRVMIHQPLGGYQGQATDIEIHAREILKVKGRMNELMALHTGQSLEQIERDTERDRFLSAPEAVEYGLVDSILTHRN

Structure (SMILES) | inhibition
N=C(N)Nc1cccc2c(C(NC(=O)OCc3ccccc3)P(=O)(Oc3ccccc3)Oc3ccccc3)cccc12 (stereo unspecified) | 38%
N=C(N)Nc1ccc(C(NC(=O)OCc2ccccc2)P(=O)(Oc2ccccc2)Oc2ccccc2)cc1 (stereo unspecified) | 29%
Nc1ccc2cc(C(NC(=O)OCc3ccccc3)P(=O)(Oc3ccccc3)Oc3ccccc3)ccc2c1 (stereo unspecified) | < 1%
CC(C)CC(NC(=O)OCc1ccccc1)P(=O)(Oc1ccccc1)Oc1ccccc1 (stereo unspecified) | 4%
CN(C)c1ccc(C(NC(=O)OCc2ccccc2)P(=O)(Oc2ccccc2)Oc2ccccc2)c2ccccc12 (stereo unspecified) | < 1%
O=C(NC(c1ccc(NC(=O)C(F)(F)F)cc1)P(=O)(Oc1ccccc1)Oc1ccccc1)OCc1ccccc1 (stereo unspecified) | 15%
CC(C)C[C@H](NC(=O)OCc1ccccc1)C(=O)NC(Cc1ccc(O)cc1)P(=O)(Oc1ccccc1)Oc1ccccc1 (stereo partly specified) | < 1%
Nc1ccc(C(NC(=O)OCc2c(F)c(F)c(F)c(F)c2F)P(=O)(Oc2ccccc2)Oc2ccccc2)cc1 (stereo unspecified) | 28%
N#C[C@@H](NC(=O)OCc1ccccc1)c1cccc(N)c1 | 8%
O=C(NC(Cc1ccc(F)cc1)P(=O)(Oc1ccccc1)Oc1ccccc1)OCc1ccccc1 (stereo unspecified) | 13%
CS(=O)(=O)Nc1ccc(CCC(NC(=O)OCc2ccccc2)P(=O)(Oc2ccccc2)Oc2ccccc2)cc1 (stereo unspecified) | 10%
CC(=O)Nc1ccc(OP(=O)(Oc2ccc(NC(C)=O)cc2)C(Cc2ccc(C(F)(F)F)cc2)NC(=O)OCc2ccccc2)cc1 (stereo unspecified) | 1%
N#C[C@H](Cc1ccc(O)cc1)NC(=O)OCc1ccccc1 | < 1%
COP(=O)(Oc1ccccc1)C(Cc1ccc(O)cc1)NC(=O)OCc1ccccc1 (stereo unspecified) | 14%
O=C(NC(C1CCNCC1)P(=O)(Oc1ccccc1)Oc1ccccc1)OCc1ccccc1 (stereo unspecified) | 30%
O=C(NC(Cc1ccccc1)P(=O)(Oc1ccccc1)Oc1ccccc1)OCc1ccccc1 (stereo unspecified) | 7%
O=C(NC(c1ccc([N+](=O)[O-])cc1)P(=O)(Oc1ccccc1)Oc1ccccc1)OCc1ccccc1 (stereo unspecified) | 71%
O=C(NC(c1ccc2occc2c1)P(=O)(Oc1ccccc1)Oc1ccccc1)OCc1ccccc1 (stereo unspecified) | 6%
NCCOC(=O)NC(c1ccc(NC(=O)C(F)(F)F)cc1)P(=O)(Oc1ccccc1)Oc1ccccc1 (stereo unspecified) | 73%
N#Cc1cccc(C(NC(=O)OCc2ccccc2)P(=O)(Oc2ccccc2)Oc2ccccc2)c1 (stereo unspecified) | 15%
CC(NC(=O)OCc1ccccc1)P(=O)(Oc1ccccc1)Oc1ccccc1 (stereo unspecified) | 3%

Structure (SMILES) | inhibition
N=C(N)Nc1ccc(CC(NC(=O)OCCC(F)(F)C(F)(F)C(F)(F)C(F)(F)C(F)(C(F)(F)F)C(F)(F)F)P(=O)(Oc2ccccc2)Oc2ccccc2)cc1 (stereo unspecified) | 55%
COc1ccc(CC(NC(=O)OCc2ccccc2)P(=O)(Oc2ccccc2)Oc2ccccc2)cc1 (stereo unspecified) | 6%
O=C(NC(c1ccc2c(c1)OCO2)P(=O)(Oc1ccccc1)Oc1ccccc1)OCc1ccccc1 (stereo unspecified) | 6%
N#Cc1cc(C(NC(=O)OCc2ccccc2)P(=O)(Oc2ccccc2)Oc2ccccc2)ccc1N1CCNCC1 (stereo unspecified) | 10%
N=C(NO)c1cccc(C(Nc2ncccn2)P(=O)(Oc2ccccc2)Oc2ccccc2)c1 (stereo unspecified) | 23%
N=C(N)Nc1ccc(C(NC(=O)OCc2c(F)c(F)c(F)c(F)c2F)P(=O)(Oc2ccccc2)Oc2ccccc2)cc1 (stereo unspecified) | 48%
COC(=O)NC(c1cccc(C(=N)N)c1)P(=O)(Oc1ccccc1)Oc1ccccc1 (stereo unspecified) | 30%
COc1ccc(CC(=O)NC(C2CCN(C(=N)N)CC2)P(=O)(Oc2ccccc2)Oc2ccccc2)cc1 (stereo unspecified) | 13%
O=C(NC(c1cc([N+](=O)[O-])ccc1Cl)P(=O)(Oc1ccccc1)Oc1ccccc1)OCc1ccccc1 (stereo unspecified) | 6%
COC(=O)NC(Cc1cccc(C(F)(F)F)c1)P(=O)(Oc1ccccc1)Oc1ccccc1 (stereo unspecified) | 4%
N=C(N)N1CCC(C(NC(=O)/C=C\c2ccccc2)P(=O)(Oc2ccccc2)Oc2ccccc2)CC1 (stereo unspecified) | 11%
NCCOc1ccc(C(NC(=O)OCc2ccccc2)P(=O)(Oc2ccccc2)Oc2ccccc2)cc1 (stereo unspecified) | 15%
N=C(N)c1ccc(C(NC(=O)OCc2ccccc2)P(=O)(Oc2ccccc2)Oc2ccccc2)cc1 (stereo unspecified) | 30%
CC(=O)Nc1ccc(OP(=O)(Oc2ccc(NC(C)=O)cc2)C(Cc2ccccc2)NC(=O)OCc2ccccc2)cc1 (stereo unspecified) | 9%
N=C(N)N1CCC(C(NC(=O)/C=C/c2ccc3c(c2)OCO3)P(=O)(Oc2ccccc2)Oc2ccccc2)CC1 (stereo unspecified) | 4%
N=C(N)N1CCC(C(NC(=O)C#Cc2ccc3c(c2)OCO3)P(=O)(Oc2ccccc2)Oc2ccccc2)CC1 (stereo unspecified) | 24%
COC(=O)NC(Cc1ccc(NC(=N)N)cc1)P(=O)(Oc1ccccc1)Oc1ccccc1 (stereo unspecified) | 27%
N=C(N)NCCCC(NC(=O)OCc1ccccc1)P(=O)(Oc1ccccc1)Oc1ccccc1 (stereo unspecified) | 15%
COC(=O)NC(c1cccc2c([N+](=O)[O-])cccc12)P(=O)(Oc1ccccc1)Oc1ccccc1 (stereo unspecified) | 17%
O=C(NC(c1cccnc1)P(=O)(Oc1ccccc1)Oc1ccccc1)OCc1ccccc1 (stereo unspecified) | 27%
COC(=O)NC(c1cccc(N)c1)P(=O)(Oc1ccccc1)Oc1ccccc1 (stereo unspecified) | 7%

Structure (SMILES) | inhibition
COC(=O)NC(Cc1ccc(C(F)(F)F)cc1)P(=O)(Oc1ccc(NC(C)=O)cc1)Oc1ccc(NC(C)=O)cc1 (stereo unspecified) | 20%
O=C(NC(Cc1cccc(O)c1)P(=O)(Oc1ccccc1)Oc1ccccc1)OCc1ccccc1 (stereo unspecified) | 3%
Nc1ccc(C(NC(=O)OCCOc2ccccc2)P(=O)(Oc2ccccc2)Oc2ccccc2)cc1 (stereo unspecified) | 1%
CN(C)C(=O)Nc1ccc(C(NC(=O)OCc2ccccc2)P(=O)(Oc2ccccc2)Oc2ccccc2)cc1 (stereo unspecified) | 22%
N=C(N)N1CCC(C(Nc2ncc(-c3ccccc3)cn2)P(=O)(Oc2ccccc2)Oc2ccccc2)CC1 (stereo unspecified) | 12%
N#C[C@H](Cc1ccccc1)NC(=O)OCc1ccccc1 | < 1%
O=C(NC(c1cccc2ccccc12)P(=O)(Oc1ccccc1)Oc1ccccc1)OCc1ccccc1 (stereo unspecified) | 6%
O=C(NC(Cc1ccc2ccccc2c1)P(=O)(Oc1ccccc1)Oc1ccccc1)OCc1ccccc1 (stereo unspecified) | < 1%
O=C(NC(c1ccc2ccccc2c1)P(=O)(Oc1ccccc1)Oc1ccccc1)OCc1ccccc1 (stereo unspecified) | 51%
CN(C)c1ccc(C(NC(=O)OCc2ccccc2)P(=O)(Oc2ccccc2)Oc2ccccc2)cc1NS(C)(=O)=O (stereo unspecified) | 46%
CSCCC(NC(=O)[C@H](CCCCN)NC(=O)OCc1ccccc1)P(=O)(Oc1ccccc1)Oc1ccccc1 (stereo partly specified) | 4%
N=C(N)Nc1ccc(C(NS(=O)(=O)c2ccc(C(F)(F)F)cc2)P(=O)(Oc2ccccc2)Oc2ccccc2)cc1 (stereo unspecified) | 27%
N=C(N)N1CCC(C(NC(=O)c2ccco2)P(=O)(Oc2ccccc2)Oc2ccccc2)CC1 (stereo unspecified) | 24%
CN(C)C(=O)Nc1ccc(CC(NC(=O)OCc2ccccc2)P(=O)(Oc2ccccc2)Oc2ccccc2)cc1 (stereo unspecified) | 9%
N=C(N)N1CC(C(Nc2ncccn2)P(=O)(Oc2ccccc2)Oc2ccccc2)C1 (stereo unspecified) | 12%
O=C(NC(Cc1ccc(O)cc1)P(=O)(O)Oc1ccccc1)OCc1ccccc1 (stereo unspecified) | 11%
NCC1CCC(C(NC(=O)OCc2ccccc2)P(=O)(Oc2ccccc2)Oc2ccccc2)CC1 (stereo unspecified) | 15%
N=C(N)Nc1ccc(C(NS(=O)(=O)c2ccccc2)P(=O)(Oc2ccccc2)Oc2ccccc2)cc1 (stereo unspecified) | 29%
Nc1ccc(C(NC(=O)OCCCC(F)(F)F)P(=O)(Oc2ccccc2)Oc2ccccc2)cc1 (stereo unspecified) | < 1%
COC(=O)NC(c1ccc(NC(=O)C(F)(F)F)cc1)P(=O)(Oc1ccccc1)Oc1ccccc1 (stereo unspecified) | 64%
O=C(NC(COCc1ccccc1)P(=O)(Oc1ccccc1)Oc1ccccc1)OCc1ccccc1 (stereo unspecified) | 4%

Structure (SMILES) | inhibition
O=C(NC(Cc1ccc(O)cc1)P(=O)(Oc1ccccc1)Oc1ccccc1)OCc1ccccc1 (stereo unspecified) | < 1%
N=C(N)N1CCC(C(NS(=O)(=O)CCOc2ccccc2)P(=O)(Oc2ccccc2)Oc2ccccc2)CC1 (stereo unspecified) | 27%
N=C(N)N1CCC(C(NC(=O)/C=C/c2ccccc2)P(=O)(Oc2ccccc2)Oc2ccccc2)CC1 (stereo unspecified) | 18%
O=C(NC(CCc1ccccc1)P(=O)(Oc1ccccc1)Oc1ccccc1)OCc1ccccc1 (stereo unspecified) | < 1%
N=C(N)Nc1ccc(CC(NC(=O)OCc2c(F)c(F)c(F)c(F)c2F)P(=O)(Oc2ccccc2)Oc2ccccc2)cc1 (stereo unspecified) | 25%
CC(C)C[C@H](NC(=O)OCc1ccccc1)C(=O)N[C@H](C#N)Cc1ccc(O)cc1 | 13%
[N-]=[N+]=NCCOCCOC(=O)NC(Cc1ccc(NC(=N)N)cc1)P(=O)(Oc1ccccc1)Oc1ccccc1 (stereo unspecified) | 68%
O=C(NC(c1ccc2cc(O)ccc2c1)P(=O)(Oc1ccccc1)Oc1ccccc1)OCc1ccccc1 (stereo unspecified) | < 1%
Nc1cccc(C(NC(=O)OCc2ccc3c(c2)OCO3)P(=O)(Oc2ccccc2)Oc2ccccc2)c1 (stereo unspecified) | 20%
N=C(N)N1CCC(C(NC(=O)c2cccnc2)P(=O)(Oc2ccccc2)Oc2ccccc2)CC1 (stereo unspecified) | 13%
CC(=O)Nc1ccc(OP(=O)(Oc2ccc(NC(C)=O)cc2)C(NC(=O)OCc2ccccc2)c2cccc(N)c2)cc1 (stereo unspecified) | 21%
COC(=O)NC(c1cccc(N)c1)P(=O)(Oc1ccc(NC(C)=O)cc1)Oc1ccc(NC(C)=O)cc1 (stereo unspecified) | 12%
O=C(NC(c1cccc([N+](=O)[O-])c1)P(=O)(Oc1ccccc1)Oc1ccccc1)OCc1ccccc1 (stereo unspecified) | 6%
O=C(NC(CC1CCNCC1)P(=O)(Oc1ccccc1)Oc1ccccc1)OCc1ccccc1 (stereo unspecified) | 16%
C#CCOCCOCCOC(=O)NC(c1ccc(N2CCNCC2)cc1)P(=O)(Oc1ccccc1)Oc1ccccc1 (stereo unspecified) | 25%
C#CCCCOC(=O)NC(Cc1ccc(NC(=N)N)cc1)P(=O)(Oc1ccccc1)Oc1ccccc1 (stereo unspecified) | 23%
CC(=O)Nc1ccc(C(NC(=O)OCc2ccccc2)P(=O)(Oc2ccccc2)Oc2ccccc2)cc1 (stereo unspecified) | 8%
Cc1ccc(CC(NC(=O)OCc2ccccc2)P(=O)(Oc2ccccc2)Oc2ccccc2)cc1 (stereo unspecified) | 7%
